Results: ChEMBL document CHEMBL2069244 (Bioorg Med Chem Lett, 2012)
Activity calls are given as the source filed them. No cut-off for these calls is given here.

Tests used:
Mus musculus [1] = test: Anticonvulsant activity in mouse assessed as protection against subcutaneous pentylenetetrazole-induced seizures at 30 mg/kg, ip after 4 hrs; type: functional, organism-based; design: dose 30 mg/kg
Mus musculus [2] = test: Anticonvulsant activity in mouse assessed as protection against subcutaneous pentylenetetrazole-induced seizures at 300 mg/kg, ip after 4 hrs; type: functional, organism-based; design: dose 300 mg/kg
Mus musculus [3] = test: Anticonvulsant activity in mouse assessed as protection against subcutaneous pentylenetetrazole-induced seizures at 30 mg/kg, ip after 0.5 hrs; type: functional, organism-based; design: dose 30 mg/kg
Mus musculus [4] = test: Anticonvulsant activity in mouse assessed as protection against maximal electroshock-induced seizures at 300 mg/kg, ip after 0.5 hrs; type: functional, organism-based; design: dose 300 mg/kg
How it was run: (§1)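 Mice dosed ip in 30% polyethylene glycol. Corneas pretreated with 1% tetracaine, then 60 Hz alternating current (50 mA) applied for 0.2 s via corneal electrodes. Protection means absence of the hindlimb tonic extensor component. Scored as number protected/number tested.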

Mus musculus [5] = test: Neurotoxicity in mouse at 100 mg/kg, ip after 1 hrs by 6Hz psychomotor seizure test; type: toxicity, organism-based; design: dose 100 mg/kg, route intraperitoneal; settings: in vivo
How it was run: (§2)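 Mice dosed ip in 30% polyethylene glycol and placed on a rotorod at 6 rpm. An animal is scored toxic if it falls off three times within 1 min.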

Mus musculus [6] = test: Anticonvulsant activity in mouse assessed as protection against maximal electroshock-induced seizures at 30 mg/kg, ip after 0.25 hrs; type: functional, organism-based; design: dose 30 mg/kg; how it was run: as §1
Mus musculus [7] = test: Neurotoxicity in mouse at 100 mg/kg, ip after 6 hrs by 6Hz psychomotor seizure test; type: toxicity, organism-based; design: dose 100 mg/kg, route intraperitoneal; settings: in vivo; how it was run: as §2
Mus musculus [8] = test: Anticonvulsant activity in mouse assessed as protection against maximal electroshock-induced seizures at 30 mg/kg, ip after 4 hrs; type: functional, organism-based; design: dose 30 mg/kg; how it was run: as §1
Mus musculus [9] = test: Anticonvulsant activity in mouse assessed as protection against maximal electroshock-induced seizures at 30 mg/kg, ip after 1 hr; type: functional, organism-based; design: dose 30 mg/kg; how it was run: as §1
Mus musculus [10] = test: Neurotoxicity in mouse at 30 mg/kg, ip after 0.5 hrs by 6Hz psychomotor seizure test; type: toxicity, organism-based; design: dose 30 mg/kg, route intraperitoneal; settings: in vivo; how it was run: as §2
Mus musculus [11] = test: Anticonvulsant activity in mouse assessed as protection against maximal electroshock-induced seizures at 30 mg/kg, ip after 0.5 hrs; type: functional, organism-based; design: dose 30 mg/kg; how it was run: as §1
Mus musculus [12] = test: Anticonvulsant activity in mouse assessed as protection against maximal electroshock-induced seizures at 300 mg/kg, ip after 4 hrs; type: functional, organism-based; design: dose 300 mg/kg; how it was run: as §1
Mus musculus [13] = test: Anticonvulsant activity in mouse assessed as protection against maximal electroshock-induced seizures at 100 mg/kg, ip after 4 hrs; type: functional, organism-based; design: dose 100 mg/kg; how it was run: as §1
Mus musculus [14] = test: Anticonvulsant activity in mouse assessed as protection against maximal electroshock-induced seizures at 30 mg/kg, ip after 6 hrs; type: functional, organism-based; design: dose 30 mg/kg; how it was run: as §1
Mus musculus [15] = test: Neurotoxicity in mouse at 100 mg/kg, ip after 2 hrs by 6Hz psychomotor seizure test; type: toxicity, organism-based; design: dose 100 mg/kg, route intraperitoneal; settings: in vivo; how it was run: as §2
Mus musculus [16] = test: Anticonvulsant activity in mouse assessed as protection against subcutaneous pentylenetetrazole-induced seizures at 100 mg/kg, ip after 0.5 hrs; type: functional, organism-based; design: dose 100 mg/kg
Mus musculus [17] = test: Neurotoxicity in mouse at 100 mg/kg, ip after 0.25 hrs by 6Hz psychomotor seizure test; type: toxicity, organism-based; design: dose 100 mg/kg, route intraperitoneal; settings: in vivo; how it was run: as §2
Mus musculus [18] = test: Neurotoxicity in mouse at 100 mg/kg, ip after 4 hrs by 6Hz psychomotor seizure test; type: toxicity, organism-based; design: dose 100 mg/kg, route intraperitoneal; settings: in vivo; how it was run: as §2
Mus musculus [19] = test: Anticonvulsant activity in mouse assessed as protection against maximal electroshock-induced seizures at 100 mg/kg, ip after 0.5 hrs; type: functional, organism-based; design: dose 100 mg/kg; how it was run: as §1
Mus musculus [20] = test: Neurotoxicity in mouse at 100 mg/kg, ip after 0.5 hrs by 6Hz psychomotor seizure test; type: toxicity, organism-based; design: dose 100 mg/kg, route intraperitoneal; settings: in vivo; how it was run: as §2
Mus musculus [21] = test: Anticonvulsant activity in mouse assessed as protection against maximal electroshock-induced seizures at 30 mg/kg, ip after 2 hrs; type: functional, organism-based; design: dose 30 mg/kg; how it was run: as §1
Mus musculus [22] = test: Neurotoxicity in mouse at 30 mg/kg, ip after 4 hrs by 6Hz psychomotor seizure test; type: toxicity, organism-based; design: dose 30 mg/kg, route intraperitoneal; settings: in vivo; how it was run: as §2
Mus musculus [23] = test: Neurotoxicity in mouse at 300 mg/kg, ip after 4 hrs by 6Hz psychomotor seizure test; type: toxicity, organism-based; design: dose 300 mg/kg, route intraperitoneal; settings: in vivo; how it was run: as §2
Mus musculus [24] = test: Anticonvulsant activity in mouse assessed as protection against subcutaneous pentylenetetrazole-induced seizures at 100 mg/kg, ip after 4 hrs; type: functional, organism-based; design: dose 100 mg/kg
Mus musculus [25] = test: Anticonvulsant activity in mouse assessed as protection against subcutaneous pentylenetetrazole-induced seizures at 300 mg/kg, ip after 0.5 hrs; type: functional, organism-based; design: dose 300 mg/kg
Mus musculus [26] = test: Protective index, ratio of TD50 for neurotoxicity in ip dosed mouse to ED50 for anticonvulsant activity in mouse by 6Hz psychomotor seizure test; type: functional
How it was run: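 Mice dosed ip in 30% polyethylene glycol. TD50 comes from rotorod toxicity at 6 rpm (three falls in 1 min). ED50 comes from 6 Hz, 32 mA seizure protection. Both are from probit analysis with 95% confidence intervals, and the index is TD50/ED50.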

Mus musculus [27] = test: Anticonvulsant activity in ip dosed mouse assessed as protection against 32mA-induced seizure measured after 0.25 to 0.5 hrs by 6Hz psychomotor seizure test
Mus musculus [28] = test: Anticonvulsant activity in mouse assessed as peak time to protect against electrically-induced seizure at 100 mg/kg, ip by 6Hz psychomotor seizure test; type: functional; settings: route intraperitoneal
How it was run: (§3)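 Mice dosed ip in 30% polyethylene glycol, then given a 6 Hz, 32 mA corneal stimulus. Animals lacking the minimal clonic phase and stereotyped automatistic behaviours count as protected. Data are number protected/number tested at each time after dosing.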

Mus musculus [29] = test: Anticonvulsant activity in mouse assessed as protection against 32mA-induced seizure at 100 mg/kg, ip after 0.5 hrs by 6Hz psychomotor seizure test; type: functional, organism-based; design: dose 100 mg/kg; how it was run: as §3
Mus musculus [30] = test: Neurotoxicity in mouse at 300 mg/kg, ip after 0.5 hrs by 6Hz psychomotor seizure test; type: toxicity, organism-based; design: dose 300 mg/kg, route intraperitoneal; settings: in vivo; how it was run: as §2
Mus musculus [31] = test: Anticonvulsant activity in mouse assessed as protection against 32mA-induced seizure at 100 mg/kg, ip after 4 hrs by 6Hz psychomotor seizure test; type: functional, organism-based; design: dose 100 mg/kg; how it was run: as §3
Mus musculus [32] = test: Anticonvulsant activity in mouse assessed as protection against 32mA-induced seizure at 100 mg/kg, ip after 2 hrs by 6Hz psychomotor seizure test; type: functional, organism-based; design: dose 100 mg/kg; how it was run: as §3
Mus musculus [33] = test: Anticonvulsant activity in mouse assessed as protection against 32mA-induced seizure at 100 mg/kg, ip after 1 hr by 6Hz psychomotor seizure test; type: functional, organism-based; design: dose 100 mg/kg; how it was run: as §3
Mus musculus [34] = test: Anticonvulsant activity in mouse assessed as protection against 32mA-induced seizure at 100 mg/kg, ip after 0.25 hrs by 6Hz psychomotor seizure test; type: functional, organism-based; design: dose 100 mg/kg; how it was run: as §3
Mus musculus [35] = test: Anticonvulsant activity in mouse assessed as protection against maximal electroshock-induced seizures at 100 mg/kg, ip after 1 hrs; type: functional, organism-based; design: dose 100 mg/kg; how it was run: as §1
Mus musculus [36] = test: Anticonvulsant activity in mouse assessed as protection against maximal electroshock-induced seizures at 100 mg/kg, ip after 0.25 hrs; type: functional, organism-based; design: dose 100 mg/kg; how it was run: as §1
Mus musculus [37] = test: Anticonvulsant activity in mouse assessed as protection against maximal electroshock-induced seizures at 100 mg/kg, ip after 6 hrs; type: functional, organism-based; design: dose 100 mg/kg; how it was run: as §1
Mus musculus [38] = test: Anticonvulsant activity in mouse assessed as protection against maximal electroshock-induced seizures at 100 mg/kg, ip after 2 hrs; type: functional, organism-based; design: dose 100 mg/kg; how it was run: as §1

Structure (SMILES) | Activity (Mus musculus [1]) | Activity (Mus musculus [2]) | Activity (Mus musculus [3]) | Activity (Mus musculus [4]) | Activity (Mus musculus [5]) | Activity (Mus musculus [7]) | Activity (Mus musculus [8]) | Activity (Mus musculus [10]) | Activity (Mus musculus [11]) | Activity (Mus musculus [12]) | Activity (Mus musculus [13]) | Activity (Mus musculus [15]) | Activity (Mus musculus [16]) | Activity (Mus musculus [18]) | Activity (Mus musculus [19]) | Activity (Mus musculus [20]) | Activity (Mus musculus [22]) | Activity (Mus musculus [23]) | Activity (Mus musculus [24]) | Activity (Mus musculus [25]) | also measured
CCCc1cc(C(O)C(F)(F)F)ccc1O (centres undefined) | inactive | inactive | inactive | Active | Non-toxic | Non-toxic | inactive | Non-toxic | inactive | Active | inactive | Non-toxic | inactive | Non-toxic | inactive | Non-toxic | Non-toxic | Non-toxic | inactive | Active | Activity (Mus musculus [6]): inactive; Activity (Mus musculus [9]): inactive; Activity (Mus musculus [14]): inactive; Activity (Mus musculus [17]): Non-toxic; Activity (Mus musculus [21]): inactive
CC(C)c1cc(C(O)C(F)(F)F)cc(Br)c1O (centres undefined) | inactive | inactive | inactive | inactive | – | – | inactive | – | inactive | inactive | inactive | – | inactive | – | inactive | – | – | – | inactive | inactive | Ratio TD50/ED50 (Mus musculus [26]): 3.6; ED50 (Mus musculus [27]): 112 mg/kg; Time (Mus musculus [28]): 0.5 h
CCc1cc(C(O)C(F)(F)F)ccc1O (centres undefined) | inactive | inactive | inactive | inactive | – | – | inactive | Non-toxic | inactive | inactive | inactive | – | inactive | Non-toxic | inactive | Non-toxic | Non-toxic | Non-toxic | inactive | inactive | Activity (Mus musculus [29]): inactive; Activity (Mus musculus [30]): Non-toxic; Activity (Mus musculus [31]): inactive; Activity (Mus musculus [32]): inactive; Activity (Mus musculus [33]): inactive; Activity (Mus musculus [34]): inactive
Cc1cc(C(O)C(F)(F)F)ccc1O (centres undefined) | inactive | inactive | inactive | Active | Non-toxic | Non-toxic | – | Non-toxic | inactive | Active | inactive | Non-toxic | inactive | Non-toxic | inactive | Non-toxic | Non-toxic | Non-toxic | inactive | inactive | Activity (Mus musculus [29]): inactive; Activity (Mus musculus [30]): Non-toxic; Activity (Mus musculus [31]): inactive; Activity (Mus musculus [35]): inactive; Activity (Mus musculus [32]): inactive; Activity (Mus musculus [17]): Non-toxic; Activity (Mus musculus [33]): Active; Activity (Mus musculus [34]): inactive; Activity (Mus musculus [36]): inactive; Activity (Mus musculus [37]): inactive; Activity (Mus musculus [38]): inactive
CCC(C)c1cc(C(O)C(F)(F)F)cc(Br)c1O (centres undefined) | inactive | inactive | inactive | Active | – | – | inactive | – | inactive | inactive | inactive | – | inactive | – | inactive | – | – | – | inactive | inactive | Ratio TD50/ED50 (Mus musculus [26]): 1.7; Activity (Mus musculus [35]): inactive; Activity (Mus musculus [36]): inactive; Time (Mus musculus [28]): 0.5 h
